Converted amounts (≈) assume the structure as drawn.
Experiments:
Escherichia coli [1] = assay: Antimicrobial activity against Escherichia coli 35218 by broth microdilution method; assay type: functional
How it was run: (§1)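 CLSI M7-A7 broth microdilution, two-fold serial dilutions 800 down to 1.5625 μg/mL in Mueller–Hinton broth, pH 7. Compounds dissolved in DMSO; DMSO-only solvent control. Overnight cultures at 35 ± 1 °C, inoculum matched to McFarland 0.5, final 0.5-2.5 × 10^5 cfu/mL. MIC taken as last well without growth, µg/mL. Run twice. Chloramphenicol reference.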

Escherichia coli [2] = assay: Antimicrobial activity against Escherichia coli 25922 by broth microdilution method; assay type: functional; how it was run: as §1
Proteus vulgaris = assay: Antimicrobial activity against Proteus vulgaris by broth microdilution method; assay type: functional; how it was run: as §1
Salmonella typhimurium = assay: Antimicrobial activity against Salmonella Typhimurium by broth microdilution method; assay type: functional, Salmonella enterica subsp. enterica serovar Typhimurium; conditions: Salmonella enterica; how it was run: as §1
Klebsiella pneumoniae = assay: Antimicrobial activity against Klebsiella pneumoniae by broth microdilution method; assay type: functional; how it was run: as §1
Pseudomonas aeruginosa = assay: Antimicrobial activity against Pseudomonas aeruginosa by broth microdilution method; assay type: functional; how it was run: as §1
Listeria monocytogenes = assay: Antimicrobial activity against Listeria monocytogenes by broth microdilution method; assay type: functional; how it was run: as §1
Staphylococcus aureus = assay: Antimicrobial activity against Staphylococcus aureus by broth microdilution method; assay type: functional; how it was run: as §1
Enterococcus faecalis = assay: Antimicrobial activity against Enterococcus faecalis by broth microdilution method; assay type: functional; how it was run: as §1
Bacillus subtilis = assay: Antimicrobial activity against Bacillus subtilis by broth microdilution method; assay type: functional; how it was run: as §1
Candida albicans = assay: Antimicrobial activity against Candida albicans by broth microdilution method; assay type: functional
How it was run: (§2)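 Yeasts grown overnight at 35 ± 1 °C in Sabouraud dextrose broth. Tested by CLSI M7-A7 broth microdilution in Sabouraud dextrose broth, pH 7, two-fold serial dilutions 800 down to 1.5625 μg/mL of DMSO-dissolved compound. DMSO-only control. Inoculum matched to McFarland 0.5, final 0.5-2.5 × 10^5 cfu/mL. MIC is last well without growth, µg/mL. Duplicate readings. Ketoconazole reference.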

Nakaseomyces glabratus = assay: Antimicrobial activity against Candida glabrata by broth microdilution method; assay type: functional; how it was run: as §2
Candida tropicalis = assay: Antimicrobial activity against Candida tropicalis by broth microdilution method; assay type: functional; how it was run: as §2
[3] = Toxicity in Artemia salina after 24 hrs; assay type: organism-based; conditions: in vivo

Row | SMILES | MIC (Escherichia coli [1]) | MIC (Escherichia coli [2]) | MIC (Proteus vulgaris) | MIC (Salmonella typhimurium) | MIC (Klebsiella pneumoniae) | MIC (Pseudomonas aeruginosa) | MIC (Listeria monocytogenes) | MIC (Staphylococcus aureus) | MIC (Enterococcus faecalis) | MIC (Bacillus subtilis) | MIC (Candida albicans) | MIC (Nakaseomyces glabratus) | MIC (Candida tropicalis) | LC50 at 24 h [3]
1 | O=C(N/N=C/c1ccccc1)c1ccc(-c2nc3ccccc3[nH]2)cc1 | 25 µg/mL (≈ 73.4 µM) | 100 µg/mL (≈ 294 µM) | 50 µg/mL (≈ 147 µM) | 12.5 µg/mL (≈ 36.7 µM) | 25 µg/mL (≈ 73.4 µM) | 25 µg/mL (≈ 73.4 µM) | 400 µg/mL (≈ 1180 µM) | 25 µg/mL (≈ 73.4 µM) | 12.5 µg/mL (≈ 36.7 µM) | 25 µg/mL (≈ 73.4 µM) | 50 µg/mL (≈ 147 µM) | 100 µg/mL (≈ 294 µM) | 100 µg/mL (≈ 294 µM) | 
2 | O=C(N/N=C/c1ccc(O)cc1)c1ccc(-c2nc3ccccc3[nH]2)cc1 | 25 µg/mL (≈ 70.1 µM) | 100 µg/mL (≈ 281 µM) | 25 µg/mL (≈ 70.1 µM) | 25 µg/mL (≈ 70.1 µM) | 25 µg/mL (≈ 70.1 µM) | 25 µg/mL (≈ 70.1 µM) | 400 µg/mL (≈ 1120 µM) | 50 µg/mL (≈ 140 µM) | 25 µg/mL (≈ 70.1 µM) | 25 µg/mL (≈ 70.1 µM) | 100 µg/mL (≈ 281 µM) | 100 µg/mL (≈ 281 µM) | 100 µg/mL (≈ 281 µM) | 
3 | CN(C)c1ccc(/C=N/NC(=O)c2ccc(-c3nc4ccccc4[nH]3)cc2)cc1 | 25 µg/mL (≈ 65.2 µM) | 100 µg/mL (≈ 261 µM) | 50 µg/mL (≈ 130 µM) | 25 µg/mL (≈ 65.2 µM) | 50 µg/mL (≈ 130 µM) | 25 µg/mL (≈ 65.2 µM) | 200 µg/mL (≈ 522 µM) | 50 µg/mL (≈ 130 µM) | 25 µg/mL (≈ 65.2 µM) | 25 µg/mL (≈ 65.2 µM) | 100 µg/mL (≈ 261 µM) | 50 µg/mL (≈ 130 µM) | 100 µg/mL (≈ 261 µM) | 
4 | O=C(N/N=C/c1ccc(Cl)cc1)c1ccc(-c2nc3ccccc3[nH]2)cc1 | 25 µg/mL (≈ 66.7 µM) | 100 µg/mL (≈ 267 µM) | 25 µg/mL (≈ 66.7 µM) | 6.25 µg/mL (≈ 16.7 µM) | 12.5 µg/mL (≈ 33.3 µM) | 25 µg/mL (≈ 66.7 µM) | 100 µg/mL (≈ 267 µM) | 12.5 µg/mL (≈ 33.3 µM) | 12.5 µg/mL (≈ 33.3 µM) | 25 µg/mL (≈ 66.7 µM) | 50 µg/mL (≈ 133 µM) | 50 µg/mL (≈ 133 µM) | 50 µg/mL (≈ 133 µM) | > 1000 µg/mL
5 | O=C(N/N=C/c1ccc(Br)cc1)c1ccc(-c2nc3ccccc3[nH]2)cc1 | 25 µg/mL (≈ 59.6 µM) | 50 µg/mL (≈ 119 µM) | 25 µg/mL (≈ 59.6 µM) | 12.5 µg/mL (≈ 29.8 µM) | 12.5 µg/mL (≈ 29.8 µM) | 25 µg/mL (≈ 59.6 µM) | 200 µg/mL (≈ 477 µM) | 25 µg/mL (≈ 59.6 µM) | 12.5 µg/mL (≈ 29.8 µM) | 25 µg/mL (≈ 59.6 µM) | 100 µg/mL (≈ 239 µM) | 100 µg/mL (≈ 239 µM) | 50 µg/mL (≈ 119 µM) | > 1000 µg/mL
6 | O=C(N/N=C/c1ccc(F)cc1)c1ccc(-c2nc3ccccc3[nH]2)cc1 | 25 µg/mL (≈ 69.8 µM) | 50 µg/mL (≈ 140 µM) | 50 µg/mL (≈ 140 µM) | 6.25 µg/mL (≈ 17.4 µM) | 25 µg/mL (≈ 69.8 µM) | 50 µg/mL (≈ 140 µM) | 200 µg/mL (≈ 558 µM) | 50 µg/mL (≈ 140 µM) | 25 µg/mL (≈ 69.8 µM) | 25 µg/mL (≈ 69.8 µM) | 100 µg/mL (≈ 279 µM) | 100 µg/mL (≈ 279 µM) | 50 µg/mL (≈ 140 µM) | 
7 | Cc1ccc(/C=N/NC(=O)c2ccc(-c3nc4ccccc4[nH]3)cc2)cc1 | 25 µg/mL (≈ 70.5 µM) | 100 µg/mL (≈ 282 µM) | 25 µg/mL (≈ 70.5 µM) | 6.25 µg/mL (≈ 17.6 µM) | 12.5 µg/mL (≈ 35.3 µM) | 50 µg/mL (≈ 141 µM) | 200 µg/mL (≈ 564 µM) | 25 µg/mL (≈ 70.5 µM) | 12.5 µg/mL (≈ 35.3 µM) | 50 µg/mL (≈ 141 µM) | 100 µg/mL (≈ 282 µM) | 100 µg/mL (≈ 282 µM) | 100 µg/mL (≈ 282 µM) | > 1000 µg/mL
8 | COc1ccc(/C=N/NC(=O)c2ccc(-c3nc4ccccc4[nH]3)cc2)cc1 | 25 µg/mL (≈ 67.5 µM) | 50 µg/mL (≈ 135 µM) | 50 µg/mL (≈ 135 µM) | 6.25 µg/mL (≈ 16.9 µM) | 25 µg/mL (≈ 67.5 µM) | 25 µg/mL (≈ 67.5 µM) | 200 µg/mL (≈ 540 µM) | 25 µg/mL (≈ 67.5 µM) | 12.5 µg/mL (≈ 33.7 µM) | 25 µg/mL (≈ 67.5 µM) | 100 µg/mL (≈ 270 µM) | 50 µg/mL (≈ 135 µM) | 50 µg/mL (≈ 135 µM) | 
9 | O=C(N/N=C/c1ccc([N+](=O)[O-])cc1)c1ccc(-c2nc3ccccc3[nH]2)cc1 | 25 µg/mL (≈ 64.9 µM) | 100 µg/mL (≈ 259 µM) | 50 µg/mL (≈ 130 µM) | 12.5 µg/mL (≈ 32.4 µM) | 25 µg/mL (≈ 64.9 µM) | 50 µg/mL (≈ 130 µM) | 200 µg/mL (≈ 519 µM) | 25 µg/mL (≈ 64.9 µM) | 25 µg/mL (≈ 64.9 µM) | 50 µg/mL (≈ 130 µM) | 50 µg/mL (≈ 130 µM) | 100 µg/mL (≈ 259 µM) | 100 µg/mL (≈ 259 µM) | 
10 | O=C(N/N=C/c1ccc(C(F)(F)F)cc1)c1ccc(-c2nc3ccccc3[nH]2)cc1 | 25 µg/mL (≈ 61.2 µM) | 100 µg/mL (≈ 245 µM) | 50 µg/mL (≈ 122 µM) | 12.5 µg/mL (≈ 30.6 µM) | 25 µg/mL (≈ 61.2 µM) | 50 µg/mL (≈ 122 µM) | 200 µg/mL (≈ 490 µM) | 25 µg/mL (≈ 61.2 µM) | 12.5 µg/mL (≈ 30.6 µM) | 50 µg/mL (≈ 122 µM) | 100 µg/mL (≈ 245 µM) | 100 µg/mL (≈ 245 µM) | 50 µg/mL (≈ 122 µM) | 
11 | O=C(O)c1ccc(/C=N/NC(=O)c2ccc(-c3nc4ccccc4[nH]3)cc2)cc1 | 50 µg/mL (≈ 130 µM) | 200 µg/mL (≈ 520 µM) | 100 µg/mL (≈ 260 µM) | 25 µg/mL (≈ 65 µM) | 50 µg/mL (≈ 130 µM) | 100 µg/mL (≈ 260 µM) | 400 µg/mL (≈ 1040 µM) | 50 µg/mL (≈ 130 µM) | 50 µg/mL (≈ 130 µM) | 50 µg/mL (≈ 130 µM) | 200 µg/mL (≈ 520 µM) | 200 µg/mL (≈ 520 µM) | 200 µg/mL (≈ 520 µM) | 
12 | N#Cc1ccc(/C=N/NC(=O)c2ccc(-c3nc4ccccc4[nH]3)cc2)cc1 | 25 µg/mL (≈ 68.4 µM) | 100 µg/mL (≈ 274 µM) | 50 µg/mL (≈ 137 µM) | 12.5 µg/mL (≈ 34.2 µM) | 12.5 µg/mL (≈ 34.2 µM) | 50 µg/mL (≈ 137 µM) | 200 µg/mL (≈ 547 µM) | 25 µg/mL (≈ 68.4 µM) | 12.5 µg/mL (≈ 34.2 µM) | 50 µg/mL (≈ 137 µM) | 100 µg/mL (≈ 274 µM) | 100 µg/mL (≈ 274 µM) | 50 µg/mL (≈ 137 µM) | 
13 | O=C(N[C@H](CO)[C@H](O)c1ccc([N+](=O)[O-])cc1)C(Cl)Cl [CHLORAMPHENICOL] | 12.5 µg/mL (≈ 38.7 µM) | 12.5 µg/mL (≈ 38.7 µM) | 50 µg/mL (≈ 155 µM) | 12.5 µg/mL (≈ 38.7 µM) | 12.5 µg/mL (≈ 38.7 µM) | 50 µg/mL (≈ 155 µM) | 50 µg/mL (≈ 155 µM) | 12.5 µg/mL (≈ 38.7 µM) | 12.5 µg/mL (≈ 38.7 µM) | 12.5 µg/mL (≈ 38.7 µM) |  |  |  | 
14 | CC(=O)N1CCN(c2ccc(OCC3COC(Cn4ccnc4)(c4ccc(Cl)cc4Cl)O3)cc2)CC1 (configuration not stated) [KETOCONAZOLE] |  |  |  |  |  |  |  |  |  |  | 50 µg/mL (≈ 94.1 µM) | 25 µg/mL (≈ 47 µM) | 50 µg/mL (≈ 94.1 µM) | 
